Format in all cases: functional
The subject of experiment [1] is SF-268. The experiment can be described thus: Growth inhibition of human SF268 cells at 10 uM after 48 hrs by SRB assay. Particulars: SF-268, 48 h, read-out: GI. The essentials:
(§1)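 Cells grown in RPMI 1640 with 5% FBS and 2 mM L-glutamine, plated at 5000–40,000 cells/well by doubling time and preincubated 24 h (37 °C, 5% CO2); a time-zero plate is TCA-fixed. Single dose added, then 48 h incubation. Fixed with cold TCA, stained with 0.4% SRB, dye solubilized in 10 mM Tris base, absorbance at 515 nm; percent growth vs time-zero and untreated control.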

Experiment [2] deals with DU-145. The experiment can be described thus: Growth inhibition of human DU145 cells at 10 uM after 48 hrs by SRB assay. The conditions noted are these: DU-145, 48 h, read-out: GI. The gist of the method:
as §1

The nature of experiment [3]: Growth inhibition of human EKVX cells at 10 uM after 48 hrs by SRB assay. The conditions noted are these: read-out: GI. The essentials:
as §1

The subject of experiment [4] is NCI-H460. Put plainly: Growth inhibition of human NCI-H460 cells at 10 uM after 48 hrs by SRB assay. The conditions noted are these: NCI-H460, 48 h, read-out: GI. The gist of the method:
as §1

The test system of experiment [5] is MDA-MB-468. Put plainly: Growth inhibition of human MDA-MB-468 cells at 10 uM after 48 hrs by SRB assay. The essentials:
as §1

In experiment [6] the test system is PC-3. The experiment can be described thus: Growth inhibition of human PC3 cells at 10 uM after 48 hrs by SRB assay. Particulars: PC-3, 48 h, read-out: GI. The essentials:
as §1

The test system of experiment [7] is MDA-MB-435. Put plainly: Growth inhibition of human MDA-MB-435 cells at 10 uM after 48 hrs by SRB assay. Particulars: MDA-MB-435, 48 h, read-out: GI. The essentials:
as §1

Experiment [8] deals with T47D. The experiment can be described thus: Growth inhibition of human T47D cells at 10 uM after 48 hrs by SRB assay. Particulars: read-out: GI. The gist of the method: (§2)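 NCI 60-cell-line screen with a single 10 µM dose. Cells are grown in RPMI 1640 with 5% FBS and 2 mM L-glutamine, plated at 5000–40,000 cells/well according to doubling time, and preincubated 24 h at 37 °C, 5% CO2; time-zero plates are TCA-fixed at that point. Drug exposure is 48 h. Adherent cells are fixed with cold TCA, stained with 0.4% SRB in 1% acetic acid and read at 515 nm. Percent growth is calculated relative to time-zero and untreated controls and reported as GI%.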

The subject of experiment [9] is SNB-19. Put plainly: Growth inhibition of human SNB19 cells at 10 uM after 48 hrs by SRB assay. The conditions noted are these: SNB-19, 48 h, read-out: GI. The essentials:
as §2

Experiment [10] has as its system SK-MEL-28. The experiment can be described thus: Growth inhibition of human SK-MEL-28 cells at 10 uM after 48 hrs by SRB assay. Particulars: SK-MEL-28, 48 h, read-out: GI. The gist of the method: as §1
Experiment [11] relates to BT-549. Put plainly: Growth inhibition of human BT549 cells at 10 uM after 48 hrs by SRB assay. The conditions noted are these: BT-549, 48 h, read-out: GI. The gist of the method: as §1
Experiment [12] concerns UO-31. Put plainly: Growth inhibition of human UO31 cells at 10 uM after 48 hrs by SRB assay. The conditions noted are these: UO-31, 48 h, read-out: GI. The gist of the method:
as §2

Experiment [13] has as its system MCF7. Put plainly: Growth inhibition of human MCF7 cells at 10 uM after 48 hrs by SRB assay. The conditions noted are these: MCF7, 48 h, read-out: GI. The essentials: as §1
For experiment [14], the system named is RXF 393. The experiment can be described thus: Growth inhibition of human RXF393 cells at 10 uM after 48 hrs by SRB assay. Particulars: RXF 393, 48 h, read-out: GI. The gist of the method:
as §1

The test system of experiment [15] is A498. The experiment can be described thus: Growth inhibition of human A498 cells at 10 uM after 48 hrs by SRB assay. Particulars: A498, 48 h, read-out: GI. The essentials: as §1
Experiment [16] relates to RPMI-8226. The experiment can be described thus: Growth inhibition of human RPMI8226 cells at 10 uM after 48 hrs by SRB assay. Particulars: RPMI-8226, 48 h, read-out: GI. The essentials:
as §1

Experiment [17] has as its system UACC-62. The experiment can be described thus: Growth inhibition of human UACC62 cells at 10 uM after 48 hrs by SRB assay. The conditions noted are these: UACC-62, 48 h, read-out: GI. The gist of the method: as §2
Experiment [18] can be described thus: Growth inhibition of human NCI-ADR-RES cells at 10 uM after 48 hrs by SRB assay. The conditions noted are these: read-out: GI. The essentials: as §1
Experiment [19] concerns HCT-15. Put plainly: Growth inhibition of human HCT15 cells at 10 uM after 48 hrs by SRB assay. The conditions noted are these: HCT-15, 48 h, read-out: GI. The essentials:
as §1

Experiment [20] has as its system NCI-H322M. Put plainly: Growth inhibition of human NCI-H322M cells at 10 uM after 48 hrs by SRB assay. The conditions noted are these: read-out: GI. The essentials: as §1
For experiment [21], the system named is OVCAR-4. Put plainly: Growth inhibition of human OVCAR4 cells at 10 uM after 48 hrs by SRB assay. Particulars: OVCAR-4, 48 h, read-out: GI. The gist of the method: as §1
Experiment [22] relates to TK-10. The experiment can be described thus: Growth inhibition of human TK10 cells at 10 uM after 48 hrs by SRB assay. Particulars: TK-10, 48 h, read-out: GI. The essentials: as §2
Experiment [23] deals with HL-60(TB). Put plainly: Growth inhibition of human HL-60(TB) cells at 10 uM after 48 hrs by SRB assay. Particulars: HL-60, 48 h, read-out: GI. The essentials: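 Single-concentration pass across the 60-line panel in RPMI 1640 with 5% FBS. Cells preincubated 24 h, then exposed 48 h at 37 °C, 5% CO2. Read by SRB staining with absorbance at 515 nm. Percent growth is taken relative to time-zero and untreated controls and reported as percent growth inhibition (GI %).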

For experiment [24], the system named is HCT-116. Put plainly: Growth inhibition of human HCT116 cells at 10 uM after 48 hrs by SRB assay. The conditions noted are these: HCT-116, 48 h, read-out: GI. The gist of the method:
as §1

The source made the active and inactive calls. No cut-off for these calls is given here.

On to `O=c1c2cccc3c(N4CCCC4)ccc(c32)c2nc3ccccc3n12`, for which the inhibition of growth at 10 µM was < 20% in [1]; 21.9% in experiment [2]; 24.1% in experiment [3]; 83.9% in experiment [4]; < 20% in experiment [5] (MDA-MB-468, 48 h, read-out: GI); 32.1% in experiment [6]. Besides, the inhibition of growth at 10 µM in experiment [7] was < 20%; in experiment [8] it was 27.9%; in experiment [9], 24%; in [10], < 20%; in experiment [11], 28.8%; in experiment [12] it was 43.8%. In addition, the inhibition of growth at 10 µM was 50% in experiment [13]; < 20% in experiment [14]; 62% in experiment [15]; 24.3% in [16]; 37.5% in experiment [17]; < 20% in experiment [18]. The inhibition of growth at 10 µM in experiment [19] was 21.4%; in experiment [20], < 20%; in [21] it was 21.2%; in [22], < 20%; in [23], 28%; in experiment [24] it was 45.3%.

Consider `O=c1c2cccc3c(Nc4ccccn4)ccc(c32)c2nc3ccccc3n12`, for which the inhibition of growth at 10 µM in experiment [1] was < 20%; in experiment [2], < 20%; in [4], 47.3%; in [6] it was 36%; in [7] it was < 20%; in [8], 53.4%. Further, the inhibition of growth at 10 µM in experiment [9] was < 20%; in [10], < 20%; in [11], < 20%; in [12] it was 53.5%; in [13], 71.3%; in [14] it was < 20%. For the same molecule, the inhibition of growth at 10 µM was < 20% in experiment [15]; 51% in [16]; 35.7% in experiment [17]; 25.4% in experiment [18]; 40.8% in experiment [19]; 25.5% in experiment [20]. Moreover, the inhibition of growth at 10 µM in experiment [21] came out at 30.9%; in [22], 34.2%; in experiment [23] it was 37.7%; in [24], 35%. In addition, in experiment [5], the “growth inhibition (GI)” value was “Active”.

Values taken from ChEMBL document CHEMBL2424551, “Synthesis, in vitro evaluation and molecular modelling of naphthalimide analogue as anticancer agents” (2013).
